The whole screen tested about 130,000 compounds, of which about 1,000 (0.77%) were called active. Not shown: some 1% with an inconclusive outcome. This is one part of a sample in which actives are shown more often than they occur.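 Rule for the calls: active = activation at 2 µM above a set limit, confirmed on inspection of the cell images; inconclusive = above the set limit but not confirmed on image inspection; inactive = the rest.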

The test in a line: insulin gene promoter stimulation in islet cells – imaging, TRM-6 cells, eGFP reporter, cell count, primary screen (AID 1296).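 For activation: share of cells whose green reporter signal exceeds an intensity cutoff.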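 For normalized cell count: cells counted after 48 h compound exposure.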 The note with it: at 2 µM; activation: stronger effect = higher value, plate-scaled: unstimulated 0, stimulated control 100; normalized cell count: measured here: cell count (toxicity). A digest of the protocol: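 Test system: human fetal islet-derived TRM-6 cells with tamoxifen-inducible insulin promoter–eGFP reporter; schedule: overnight tamoxifen, then two-day compound incubation at 37 °C; measured by: high-content imaging of fixed cells with Hoechst nuclear stain; evaluation: percent cells above green-intensity threshold, converted to percent activation versus plate controls; control set: stimulated and unstimulated wells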
On to `CCN(CC(=O)NC(=O)NCc1ccccc1)Cc1nc2ccccc2c(=O)[nH]1`, for which the activation is 8.33% (inactive) and the normalized cell count was 68.7%.
Taken in the same sequence, the figures for `COC(=O)Cc1c(O)ccn(Cc2cccc(C(F)(F)F)c2)c1=O` were 2.86% (inactive) and 159%.
Taken in the same sequence, the figures for `CC(C)C[C@@H](N)c1nnc(SCC(=O)c2ccc(Cl)cc2)o1` were 533% (active) and 62.6%.
Taken in the same sequence, the figures for `O=C(CN1C(=O)CCC1=O)Nc1ccc(S(=O)(=O)N2CCOCC2)cc1` were -10% (inactive) and 72.6%.
For `CC(C)CCC(C)NC(=O)c1ccc2nccnc2c1` (stereo unspecified), the activation is 6.67% (inactive) and the normalized cell count came out at 43.3%.
The like results for `Cc1nc(SCc2ccc(F)cc2)c([N+](=O)[O-])[nH]1` were, in that order, 9.09% (inactive) and 97.3%.
Taken in the same sequence, the figures for `N#C/C(=C\C1=C(N2CCOCC2)C(=C\c2ccccc2)/CC1)C(=O)Nc1ccccc1F` were 525% [fluoresces] (active) and 109%.
Taken in the same sequence, the figures for `Cc1ccc(C(=O)N/C(=C\c2cccs2)C(=O)NCCc2ccccn2)cc1C` were 392% (active) and 87.4%.
For the molecule `COC(=O)c1ccc(CSc2ccccc2C)o1`, the activation was 230% (active) and the normalized cell count turned out to be 122%.
Taken in the same sequence, the figures for `Cc1ccc(-n2c(Cc3cccs3)nnc2SCC(=O)OC(C)C)cc1` were -7.69% (inactive) and 48%.
As for `CCN1CCN(C(C(=O)NC2CCCC2)c2cc3c(cc2[N+](=O)[O-])OCO3)CC1` (stereo unspecified), the activation is 6.67% (inactive) and the normalized cell count came to 84.9%.
The like results for `N#C/C(=C/c1ccc(N2CCCCC2)o1)C(=O)NCCc1c[nH]c2ccccc12` were, in that order, 257% (active) and 92.9%.
Take `COc1ccc(-n2nc3c(c2NC(=O)c2ccc(N4C(=O)CCC4=O)cc2)CSC3)cc1`: the activation was -5.88% (inactive) and the normalized cell count stood at 73.5%.
Taken in the same sequence, the figures for `CC(=O)c1cc(-c2ccccc2)n(CCC(=O)NC2CCCCCC2)c1C` were 5.71% (inactive) and 127%.
Regarding `CCOc1ccc(NC(=S)NC(=O)/C=C/c2ccc(OC)cc2)c([N+](=O)[O-])c1`, the activation was 8.82% (inactive) and the normalized cell count amounted to 139%.
`COc1cc(/C=C/C(=O)OCC(=O)Nc2cccc(Oc3ccccc3)c2)ccc1O`: the activation is 3.57% (inactive) and the normalized cell count came to 105%.
Taken in the same sequence, the figures for `COc1cc(NS(=O)(=O)c2ccc(N=Cc3c(C)[nH]n(-c4ccccc4)c3=O)cc2)nc(OC)n1` were 3.7% (inactive) and 98.8%.
The like results for `CC(C)(C)NCCCOc1ccc(Cl)cc1C(C)(C)C` were, in that order, 108% (inactive) and 74%.
The like results for `Cc1ccc2c(NC(=O)C3CC3)cccc2n1` were, in that order, 140% (active) and 109%.
Regarding `CCCN1CC=C2C(C#N)=C(N)C(C#N)(C#N)C(c3cc(OC)ccc3OC)C2C1` (stereo unspecified), the activation was 178% (active) and the normalized cell count amounted to 123%.
The like results for `CC1(C)C2CC=C(/C=N/NC(=O)c3ccc(Cl)cc3)C1C2` (stereo unspecified) were, in that order, -3.33% (inactive) and 104%.
`CC1(C)CC(=O)c2cnc3nc4ccccc4n3c2C1`: the activation is -76.2% (inactive) and the normalized cell count amounted to 56.3%.
Taken in the same sequence, the figures for `Cc1cc(=O)oc(C)c1C(=O)N1CCCCC1` were 5.26% (inactive) and 82.9%.
Consider `O=C(Nc1ccncc1)c1cc2ccccc2o1`, for which the activation is 342% (inactive) and the normalized cell count was 93.3%.
`CCCC1NC(=S)NC(C)=C1C(C)=O` (stereo unspecified): the activation was 7.14% (inactive) and the normalized cell count was determined as 103%.
Taken in the same sequence, the figures for `Cc1cc(C(=O)OCC(=O)Nc2nnc(C(C)C)s2)c2ccccc2n1` were 0% (inactive) and 93.8%.
Taken in the same sequence, the figures for `CCN(CC)C(=O)CSc1ncnc2c1cnn2-c1ccccc1` were 392% (inactive) and 43.6%.
The like results for `Cc1cccc2cc(CN(Cc3cccs3)C(=S)NCc3ccco3)c(=O)[nH]c12` were, in that order, -7.94% (inactive) and 94.8%.
In the case of `CCOC(=O)N1CCN(C(=O)COc2ccc(Cl)cc2C)CC1`, the activation was 193% (inactive) and the normalized cell count was 63.4%.
The like results for `COCCn1c(SCC(=O)Nc2ccc3c(c2)CCC3)nc2ccccc2c1=O` were, in that order, 1.3% (inactive) and 117%.
Take `CCCC(=O)NC(Nc1ccccc1OC)C(Cl)(Cl)Cl` (stereo unspecified): the activation is -4.35% (inactive) and the normalized cell count stood at 88%.
The like results for `CCCCc1nc(NCc2ccccc2)c(C#N)c2c1CCCC2` were, in that order, -3.7% (inactive) and 115%.
Taken in the same sequence, the figures for `COc1cccc(OC)c1C(=O)Nc1ccc(Cc2ccncc2)cc1` were 6.67% (inactive) and 107%.
The like results for `CN(c1ccccc1)c1ccc(/C=c2\s/c(=C(/C#N)C(=O)C(C)(C)C)n(Cc3ccco3)c2=O)cc1` were, in that order, 178% (active) and 74.1%.
With `Cc1ccc(N/N=C2\COC(C)(C)CC2=O)cc1`, the activation was 7.14% (inactive) and the normalized cell count is 67.8%.
Turning to `COc1cc(NC(=S)NNC(=O)CC(C)C)c(OC)cc1Cl`, the activation is 9.38% (inactive) and the normalized cell count is 70.7%.
Consider `OCCNCCOc1ccc(Cl)c(Cl)c1`, for which the activation was -3.85% (inactive) and the normalized cell count amounted to 86.5%.
The like results for `Cc1ccc(NC(=O)c2ccn(C(=O)Nc3ccccc3)n2)c(C)c1` were, in that order, 0% (inactive) and 123%.
Regarding `Cc1nc(NC(=O)C2CCCCC2)sc1C`, the activation is 0% (inactive) and the normalized cell count stood at 50%.
Taken in the same sequence, the figures for `Cc1cccc(NC(=O)COc2ccccc2C)n1` were 406% (active) and 56.6%.
Taken in the same sequence, the figures for `COc1cc(OC)cc(-c2nc3ccccc3c(=O)n2NC(=O)c2cccnc2Cl)c1` were -5.56% (inactive) and 107%.
The like results for `CC1C/C(=N/NC(=O)c2cccs2)CC(C)(C)C1` (stereo unspecified) were, in that order, 7.25% (inactive) and 112%.
With `O=C(CSc1nc2ccccc2o1)N1c2ccccc2Sc2ccc(Cl)cc21`, the activation is -4.44% (inactive) and the normalized cell count turned out to be 77.2%.
Taken in the same sequence, the figures for `Cc1ccc(/C=C(\C#N)C(=O)Nc2cccc3ncccc23)o1` were 2.7% (inactive) and 106%.
The like results for `CCN1/C(=C/c2ccc3ccc(C)cc3[n+]2CC)Sc2ccccc21` were, in that order, 567% (active) and 10.5%.
Taken in the same sequence, the figures for `CN(CC(=O)NC1CCCC1)S(=O)(=O)c1cnc[nH]1` were -7.14% (inactive) and 85%.
In the case of `CC1(C)CC(=O)C(N=Nc2ccc(S(=O)(=O)N3CCCCCC3)cc2)=C(O)C1`, the activation was 0% (inactive) and the normalized cell count came to 78.9%.
The like results for `Cc1nc2scc(-c3cccs3)c2c(=O)n1N` were, in that order, -9.8% (inactive) and 105%.

These data come from PubChem BioAssay AID1296 (Columbia University Molecular Screening Center, 2008).
